Reference: ChEMBL document CHEMBL1795311, “Synthesis, antiproliferative activity, and mechanism of action of a series of 2-{[(2E)-3-phenylprop-2-enoyl]amino}benzamides” (Eur J Med Chem, 2011)
Activity calls are given as the source filed them. No cut-off for these calls is given here.

Key:
SK-MEL-2 = assay: Growth inhibition of human SK-MEL-2 cells after 48 hrs by SRB assay; assay type: functional; details: SK-MEL-2, 48 h
How it was run: (§1)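 Run by the NCI Developmental Therapeutics Program: cells in RPMI 1640 with 5% FBS and 2 mM L-glutamine, plated at 5000–40,000 cells/well and grown 24 h before dosing. Drug (DMSO stock) given at five concentrations for 48 h at 37 °C, 5% CO2. Adherent cells fixed with cold TCA, stained with 0.4% SRB and read at 515 nm. GI50, TGI and LC50 taken from the time-zero, control and treated absorbances.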

M14 = assay: Growth inhibition of human M14 cells after 48 hrs by SRB assay; assay type: functional; details: M14, 48 h
How it was run: (§2)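 NCI DTP panel cells grown in RPMI 1640 with 5% FBS and 2 mM L-glutamine, preincubated 24 h, then given five concentrations (10-fold or ½-log dilutions from DMSO stock) for 48 h at 37 °C. Cells fixed with TCA, stained with SRB, absorbance read at 515 nm, with time-zero plates as reference.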

NCI/ADR-RES = assay: Growth inhibition of human NCI/ADR-RES cells after 48 hrs by SRB assay; assay type: functional; how it was run: as §2
A498 = assay: Growth inhibition of human A498 cells after 48 hrs by SRB assay; assay type: functional; details: A498, 48 h; how it was run: as §2
RPMI-8226 = assay: Growth inhibition of human RPMI8226 cells after 48 hrs by SRB assay; assay type: functional; details: RPMI-8226, 48 h; how it was run: as §2
EKVX = assay: Growth inhibition of human EKVX cells after 48 hrs by SRB assay; assay type: functional; how it was run: as §2
BT-549 = assay: Growth inhibition of human BT549 cells after 48 hrs by SRB assay; assay type: functional; details: BT-549, 48 h; how it was run: as §2
NCI-H23 = assay: Growth inhibition of human NCI-H23 cells after 48 hrs by SRB assay; assay type: functional; details: NCI-H23, 48 h; how it was run: as §2
MDA-MB-435 = assay: Growth inhibition of human MDA-MB-435 cells after 48 hrs by SRB assay; assay type: functional; details: MDA-MB-435, 48 h; how it was run: as §2
MDA-MB-468 = assay: Growth inhibition of human MDA-MB-468 cells after 48 hrs by SRB assay; assay type: functional; details: MDA-MB-468, 48 h; how it was run: as §2
HL-60 = assay: Growth inhibition of human HL60 cells after 48 hrs by SRB assay; assay type: functional; details: HL-60, 48 h; how it was run: as §2
SF-268 = assay: Growth inhibition of human SF268 cells after 48 hrs by SRB assay; assay type: functional; details: SF-268, 48 h; how it was run: as §2
SNB-19 = assay: Growth inhibition of human SNB19 cells after 48 hrs by SRB assay; assay type: functional; details: SNB-19, 48 h; how it was run: as §1
HOP-62 = assay: Growth inhibition of human HOP62 cells after 48 hrs by SRB assay; assay type: functional; details: HOP-62, 48 h; how it was run: as §2
PtK2 [1] = assay: Inhibition of tubulin polymerization in Potorous tridactylus PtK2 cells assessed as microtubule disruption at 10 uM after 24 hrs by immunofluorescence microscopy; assay type: cell-based
How it was run: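 PtK2 (Potorous tridactylis kidney) cells treated 24 h at 37 °C at 10 μM. Then fixed and stained directly with Cy3-anti-β-tubulin and FITC-anti-β-actin monoclonal antibodies and imaged by epifluorescence microscopy. Combretastatin A-4 (1 μM) and latrunculin A (1 μM) used as references.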

K562 [2] = assay: Cell cycle distribution in human K562 cells assessed as blocked at M phase at 1 uM after 24 hrs by ethidium bromide/acridine orange staining (reference value: 1%); assay type: functional
How it was run: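 K562 exposed to 1 μM for 24 h, then stained with ethidium bromide and acridine orange. The percentage of cells arrested in mitosis was scored morphologically; untreated cells served as control.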

Bos taurus [3] = species: Bos taurus; assay: Inhibition of purified bovine brain tubulin polymerization by turbidimetry
How it was run: (§3)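 Purified bovine brain tubulin. Reaction mixtures preincubated at 30 °C without GTP, chilled on ice, then given 0.4 mM GTP at 0 °C. Temperature jumped to 30 °C and held 20 min while turbidity was followed spectrophotometrically. Maximal rate and extent of assembly compared with a control run in the same experiment. Concentrations tested up to 40 μM.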

K562 [4] = assay: Cell cycle distribution in human K562 cells assessed as decrease in accumulation at G0/G1 phase at 1 to 4 uM after 24 hrs by flow cytometry; assay type: functional, cell-based
How it was run: (§4)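 K562 exposed 24 h to 1, 2 or 4 μM. Washed cells resuspended in hypotonic propidium iodide (50 μg/ml in 0.1% sodium citrate plus 0.03% NP-40), incubated 30 min. DNA-content histograms acquired by flow cytometry give the G0–G1, S and G2-M fractions.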

PtK2 [5] = assay: Binding affinity to actin in Potorous tridactylus PtK2 cells at 10 uM; assay type: cell-based
How it was run: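 PtK2 (Potorous tridactylus kidney) cells treated 24 h at 37 °C, then fixed and stained by direct immunofluorescence with Cy3-anti-β-tubulin and FITC-anti-β-actin monoclonals. Microtubule and microfilament networks were examined by epifluorescence microscopy.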

Mus musculus = assay: Toxicity in non-tumorated mouse at 400 mg/kg; assay type: organism-based; design: dose 400 mg/kg; details: in vivo
How it was run: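 Run by the NCI in vivo toxicity assay in non-tumored mice, at a dose of 400 mg/kg.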

K562 [6] = assay: Cell cycle distribution in human K562 cells assessed as increase in accumulation at G2/M phase at 1 to 4 uM after 24 hrs by flow cytometry; assay type: functional, cell-based; how it was run: as §4
K562 [7] = assay: Induction of apoptosis in human K562 cells assessed as accumulation of hypodiploid nuclei after 48 hrs by FITC- conjugated annexin-V/propidium iodide based flow cytometry; assay type: functional, cell-based; details: K562, 48 h
How it was run: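 K562 cells treated with various concentrations for 48 h. Apoptosis scored as the percentage of hypodiploid nuclei in the sub-G0–G1 peak after hypotonic propidium iodide staining (50 μg/ml in 0.1% sodium citrate, 0.03% NP-40, 30 min), measured by flow cytometry. Annexin-V-FITC/PI staining, 15 min at 20 °C, also read by flow cytometry. Mean ±SE shown.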

K562 [8] = assay: Induction of apoptosis in human K562 cells assessed as induction in morphological alterations at 2 uM after 24 hrs ny phase contrast invertoscope; assay type: functional, cell-based
How it was run: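 Living K562 cells in culture medium, exposed 24 h to 2, 5 or 10 μM or left untreated, then viewed by phase contrast invertoscope at 40× magnification for morphologic alterations.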

Bos taurus [9] = species: Bos taurus; assay: Inhibition of purified bovine brain tubulin microtubule assembly up to 40 uM; how it was run: as §3

GI50 (SK-MEL-2) [nM] | GI50 (RPMI-8226) [nM] | GI50 (BT-549) [nM] | GI50 (NCI-H23) [nM] | GI50 (HL-60) [nM] | Structure (SMILES) | GI50 (M14) [nM] | GI50 (A498) [nM] | GI50 (EKVX) [nM] | GI50 (SF-268) [nM] | GI50 (SNB-19) [nM] | GI50 (HOP-62) [nM] | further results
2750 | 2790 | 3190 | 3370 | 1420 | NC(=O)c1cc(Cl)ccc1NC(=O)/C=C/c1ccccc1 | 1710 | 3610 | 2830 | 2900 | 3180 | 3150 | GI50 (NCI/ADR-RES): 2240 nM; GI50 (MDA-MB-435): 492 nM; GI50 (MDA-MB-468): 1170 nM
1400 | 347 | 9470 | 840 | 54.2 | NC(=O)c1cc(I)ccc1NC(=O)/C=C/c1ccccc1 | 429 | 2700 | 734 | 2310 | 586 | 800 | Activity (PtK2 [1]): Active; Activity (K562 [2]): 35%; Activity (Bos taurus [3]): Active; Activity (K562 [4]): Active; Activity (PtK2 [5]): Active; Activity (Mus musculus): Non-toxic; Activity (K562 [6]): Active; AC50 (K562 [7]): 3700 nM; Activity (K562 [8]): Active; Activity (Bos taurus [9]): inactive
